Calls of active or inactive are those of the source. No cut-off for these calls is given here.
Experiments:
HL-60 = assay: Cytotoxicity against human HL60 cells assessed as decrease in cell survival after 72 hrs by MTT assay; format: functional, cell-based; conditions: HL-60, 72 h
How it was run: (§1)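 HeLa (2000/well), A549 and MRC-5 (5000/well) seeded 20 h before treatment; HL-60 (7000/well) 2 h before. Five concentrations (6.25–100 μM or 3.125–50 μM) from 5 mM DMSO stocks, final DMSO ≤1%, 72 h; survival by MTT. Cisplatin positive control; three independent experiments in triplicate.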

A549 = assay: Cytotoxicity against human A549 cells assessed as decrease in cell survival after 72 hrs by MTT assay; format: functional, cell-based; conditions: A549, 72 h; how it was run: as §1
HeLa [1] = assay: Cell cycle arrest in human HeLa cells assessed as accumulation at G2/M phase at 2 times IC50 after 24 hrs by propidium iodide staining-based flow cytometric method; format: functional
How it was run: (§2)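 HeLa cells treated 24 h at IC50 or 2×IC50 (from 72 h assay), fixed in 70% ethanol, stored at –20 °C ≥1 week, RNase A 30 min 37 °C, propidium iodide stained; flow cytometry, 10 000 gated events. Mean ± SD of three independent experiments; one-way ANOVA with Dunnett's post-test, p < 0.05.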

Calf thymus DNA [2] = assay: Binding affinity to calf thymus DNA assessed as hypochromism at 40 uM after 90 mins by UV/visible spectrophotometric analysis; format: nucleic-acid assay; conditions: Bos taurus
How it was run: (§3)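 CT-DNA stock in 10 mM Tris-HCl pH 7.9 (A260/A280 1.89–2.01; concentration from ε260 6600 M–1 cm–1). Compound (10, 20 or 40 μM) plus CT-DNA (95 μM) in 40 mM bicarbonate pH 8.4, 37 °C 90 min; spectra 200–800 nm. Hyper/hypochromism at 259 nm from bound versus summed free compound and DNA extinction; triplicate.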

DNA [3] = assay: Induction of Escherichia coli pUC19 DNA cleavage at 0.05 to 0.4 mM after 90 mins by agarose gel electrophoresis method; format: nucleic-acid assay
How it was run: (§4)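 Plasmid pUC19 (from E. coli XL1 blue; 460 ng, 12 nM) incubated with compound (0.05–0.4 mM; from 2 mM DMSO stock) in 20 μL 40 mM bicarbonate pH 8.4 at 37 °C for 90 min; 1% agarose gel in TAE at 80 V, ethidium bromide staining, UV at 312 nm; supercoiled/nicked/linear forms scored.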

DNA [4] = assay: Reversal of Fe2+-induced Escherichia coli pUC19 DNA cleavage at 1:2 compound to Fe2+ mole ratio after 90 mins by agarose gel electrophoresis method; format: functional
How it was run: (§5)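 Compound (4 μL of 2 mM) preincubated with FeSO4 (1 or 2 μL of 8 mM; compound:Fe 1:1 or 1:2) in bicarbonate buffer 60 min at 37 °C, then pUC19 added for another 90 min; products resolved on 1% agarose gel, ethidium bromide stained.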

Calf thymus DNA [5] = assay: Binding affinity to calf thymus DNA at 10 to 40 uM after 90 mins by UV/visible spectrophotometric analysis; format: nucleic-acid assay; conditions: Bos taurus; how it was run: as §3
HeLa [6] = assay: Downregulation of miR-21 expression in human HeLa cells at 10 uM after 24 hrs by RT-qPCR method; format: functional, cell-based
[7] = Antioxidant activity assessed as DPPH free radical scavenging activity after 30 mins; format: functional
How it was run: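 DPPH (0.05 mM in methanol) mixed with equal volume of compound (DMSO solution diluted in methanol), kept in dark at room temperature 30 min; absorbance at 517 nm, methanol control, ascorbic acid positive control. IC50 = concentration giving 50% of maximum scavenging; mean ± SD of independent triplicate experiments.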

Calf thymus DNA [8] = assay: Binding affinity to calf thymus DNA assessed as hypochromism at 10 to 20 uM after 90 mins by UV/visible spectrophotometric analysis; format: nucleic-acid assay; conditions: Bos taurus; how it was run: as §3
HeLa [9] = assay: Upregulation of miR-206 expression in human HeLa cells at 10 uM after 24 hrs by RT-qPCR method; format: functional, cell-based
HeLa [10] = assay: Cell cycle arrest in human HeLa cells assessed as accumulation at sub-G1 phase at 2 times IC50 after 24 hrs in presence of caspase-9 inhibitor Z-LEHD-FMK by propidium iodide-staining based flow cytometric method; format: functional
How it was run: (§6)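 HeLa cells pretreated 2 h with 40 μM peptide caspase inhibitor (Z-DEVD-FMK caspase-3, Z-IETD-FMK caspase-8 or Z-LEHD-FMK caspase-9), then exposed to 2×IC50 compound; subG1 fraction by propidium iodide flow cytometry, compared with samples lacking inhibitor.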

MRC5 [11] = assay: Induction of DNA damage in human MRC5 cells assessed as formation of DNA breaks after 24 hrs by comet assay; format: functional, cell-based
How it was run: (§7)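 MRC-5 cells exposed 24 h to 3.125–25 μM compound; DNA damage scored as % tail DNA (tail intensity) by comet assay. PBS negative control; H2O2 50 μM 5 min in-gel positive control. Triplicate, repeated twice; mean ± SD.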

DNA [12] = assay: Reversal of Fe2+-induced Escherichia coli pUC19 DNA cleavage at 1:1 compound to Fe2+ mole ratio after 90 mins by agarose gel electrophoresis method; format: functional; how it was run: as §5
HeLa [13] = assay: Cell cycle arrest in human HeLa cells assessed as decrease in cell levels at G1 phase at 2 times IC50 after 24 hrs by propidium iodide staining-based flow cytometric method; format: functional; how it was run: as §2
Calf thymus DNA [14] = assay: Displacement of Hoechst 33258 from calf thymus DNA assessed as quenching constant by fluorescence spectrophotometric analysis; format: nucleic-acid assay; conditions: Bos taurus
How it was run: (§8)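 CT-DNA 100 μM (per phosphate) in 40 mM bicarbonate pH 8.4 pretreated 20 min with Hoechst 33258 (28 μM final), then compound added stepwise. Excitation 350 nm, emission 390–550 nm, read at 444 nm, 10 nm slits; H–DNA as control. Quenching constant K by Stern–Volmer, I0/I versus r = [compound]/[DNA]; triplicate.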

HeLa [15] = assay: Upregulation of MMP9 gene expression in human HeLa cells at 10 uM after 24 hrs by RT-qPCR method; format: functional, cell-based
MRC5 [16] = assay: Induction of DNA damage in human MRC5 cells assessed as formation of DNA breaks at 25 uM after 24 hrs by comet assay relative to control; format: functional; how it was run: as §7
Calf thymus DNA [17] = assay: Binding affinity to calf thymus DNA after 90 mins by spectroscopic titration method; format: nucleic-acid assay; conditions: Bos taurus
How it was run: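 Compound fixed at 40 μM titrated with CT-DNA (2.2–13 × 10–5 M) in 40 mM bicarbonate pH 8.4 after 90 min at 37 °C; absorbance at 259 nm per DNA level. Kb from slope/intercept ratio of [DNA]/(εa–εf) versus [DNA] plot; triplicate assays.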

HeLa [18] = assay: Cytotoxicity against human HeLa cells assessed as decrease in cell survival after 72 hrs by MTT assay; format: functional, cell-based; how it was run: as §1
HeLa [19] = assay: Downregulation of miR-155 expression in human HeLa cells at 10 uM after 24 hrs by RT-qPCR method; format: functional, cell-based
HeLa [20] = assay: Downregulation of TIMP3 gene expression in human HeLa cells at 10 uM after 24 hrs by RT-qPCR method; format: functional, cell-based
HeLa [21] = assay: Downregulation of VEGFA gene expression in human HeLa cells at 10 uM after 24 hrs by RT-qPCR method; format: functional, cell-based
HeLa [22] = assay: Downregulation of MMP2 gene expression in human HeLa cells at 10 uM after 24 hrs by RT-qPCR method; format: functional, cell-based
HeLa [23] = assay: Cell cycle arrest in human HeLa cells assessed as accumulation at sub-G1 phase at 2 times IC50 after 24 hrs in presence of caspase-8 inhibitor Z-IETD-FMK by propidium iodide-staining based flow cytometric method; format: functional; how it was run: as §6
HeLa [24] = assay: Downregulation of miR-133b expression in human HeLa cells at 10 uM after 24 hrs by RT-qPCR method; format: functional, cell-based
HeLa [25] = assay: Cell cycle arrest in human HeLa cells assessed as accumulation at sub-G1 phase at IC50 and 2 times IC50 after 24 hrs by propidium iodide staining-based flow cytometric method; format: functional; how it was run: as §2
MRC5 [26] = assay: Cytotoxicity against human MRC5 cells assessed as decrease in cell survival after 72 hrs by MTT assay; format: cell-based; conditions: MRC5, 72 h; how it was run: as §1
HeLa [27] = assay: Prooxidant activity in human HeLa cells assessed as increase in H2O2-induced reactive oxygen species at 10 uM preincubated for 24 hrs followed by H2O2 addition and measured after 30 mins by dichlorofluorescein dye-based flow cytometric method; format: functional, cell-based
How it was run: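 HeLa cells pretreated 24 h with 10 μM compound, washed, loaded with 30 μM DCFH-DA in PBS 45 min at 37 °C. One portion read directly (endogenous ROS); other portion exposed to 10 mM H2O2 30 min at 37 °C. DCF green fluorescence by flow cytometry, 20 000 events per sample; mean ± SD of two independent experiments.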

Calf thymus DNA [28] = assay: Displacement of Hoechst 33258 from calf thymus DNA assessed as fluorescence intensity of compound-DNA complex at 22 uM by fluorescence spectrophotometric analysis relative to control; format: nucleic-acid assay; conditions: Bos taurus; how it was run: as §8
HeLa [29] = assay: Cell cycle arrest in human HeLa cells assessed as accumulation at sub-G1 phase at 2 times IC50 after 24 hrs in presence of caspase-3 inhibitor Z-DEVD-FMK by propidium iodide-staining based flow cytometric method; format: functional; how it was run: as §6
DNA [30] = assay: Induction of Escherichia coli pUC19 DNA cleavage after 90 mins by agarose gel electrophoresis method; format: nucleic-acid assay; how it was run: as §4
EA.hy 926 = assay: Antiangiogenic activity in human EAhy926 cells assessed as inhibition of tubular structures formation at IC20 after 20 hrs by inverted phase-contrast microscopic method; format: functional, cell-based
Calf thymus DNA [31] = assay: Binding affinity to calf thymus DNA assessed as hyperchromism at 10 to 20 uM after 90 mins by UV/visible spectrophotometric analysis; format: nucleic-acid assay; conditions: Bos taurus; how it was run: as §3

Row | SMILES | IC50 (HL-60) | IC50 (A549) | Activity (HeLa [1]) | Activity (DNA [4]) | Activity (Calf thymus DNA [5]) | Activity (HeLa [6]) | IC50 [7] | Activity (HeLa [9]) | Activity (HeLa [10]) | Activity (MRC5 [11]) | Activity (DNA [12]) | Activity (HeLa [13]) | K (Calf thymus DNA [14]) | Activity (HeLa [15]) | Activity (MRC5 [16]) | Kb (Calf thymus DNA [17]) | IC50 (HeLa [18]) | Activity (HeLa [19]) | Activity (HeLa [20]) | Activity (HeLa [21]) | further results
1 | O=C(/C=C/c1ccc(C(=O)Nc2nnc(-c3ccc(O)c(O)c3)s2)cc1)c1ccccc1 | 8.4 µM | 42.8 µM | Active | Active | Active | Active | 12 µM | Active | inactive | Dose-dependent effect | Active | Active | 3.3 | Active | 45% | 1.09 ×10³ /M | 9.37 µM | Active | Active | inactive | Activity (Calf thymus DNA [2]): inactive; Activity (DNA [3]): inactive; Activity (Calf thymus DNA [8]): 13%; Activity (HeLa [22]): Active; Activity (HeLa [23]): inactive; Activity (HeLa [24]): Active; Activity (HeLa [25]): Active; IC50 (MRC5 [26]): 36 µM; Activity (HeLa [27]): Active; Activity (Calf thymus DNA [28]): 58%; Activity (HeLa [29]): inactive
2 | O=C(Nc1nnc(-c2ccc(O)c(O)c2)s1)c1ccc(/C=C/C(=O)c2cccs2)cc1 | 15.7 µM | 47.9 µM | Active | Active | Active | Active | 11.1 µM | inactive | inactive | Dose-dependent effect | Active | Active | 4.66 | Active | 25% | 1.01 ×10³ /M | 12.7 µM | Active | Active | Active | Activity (DNA [30]): inactive; Activity (HeLa [22]): Active; Activity (HeLa [23]): inactive; Activity (HeLa [24]): Active; Activity (HeLa [25]): Active; inhibition (EA.hy 926): Active; IC50 (MRC5 [26]): 68.5 µM; Activity (HeLa [27]): inactive; Activity (Calf thymus DNA [31]): Active; Activity (Calf thymus DNA [28]): 51%; Activity (HeLa [29]): inactive

Source: ChEMBL document CHEMBL4257556, “Novel 1,3,4-thiadiazole-chalcone hybrids containing catechol moiety: synthesis, antioxidant activity, cytotoxicity and DNA interaction studies” (Medchemcomm, 2018)
